In ChEMBL document CHEMBL4130408, “Photoactivation provides a mechanistic explanation for pan-assay interference behaviour of 2-aminopyrroles in lipoxygenase inhibition” (Eur J Med Chem, 2017):

Molecular target: T1, Polyunsaturated fatty acid lipoxygenase ALOX15 (Homo sapiens) (UniProt P16050)
T1 sequence (whole entry): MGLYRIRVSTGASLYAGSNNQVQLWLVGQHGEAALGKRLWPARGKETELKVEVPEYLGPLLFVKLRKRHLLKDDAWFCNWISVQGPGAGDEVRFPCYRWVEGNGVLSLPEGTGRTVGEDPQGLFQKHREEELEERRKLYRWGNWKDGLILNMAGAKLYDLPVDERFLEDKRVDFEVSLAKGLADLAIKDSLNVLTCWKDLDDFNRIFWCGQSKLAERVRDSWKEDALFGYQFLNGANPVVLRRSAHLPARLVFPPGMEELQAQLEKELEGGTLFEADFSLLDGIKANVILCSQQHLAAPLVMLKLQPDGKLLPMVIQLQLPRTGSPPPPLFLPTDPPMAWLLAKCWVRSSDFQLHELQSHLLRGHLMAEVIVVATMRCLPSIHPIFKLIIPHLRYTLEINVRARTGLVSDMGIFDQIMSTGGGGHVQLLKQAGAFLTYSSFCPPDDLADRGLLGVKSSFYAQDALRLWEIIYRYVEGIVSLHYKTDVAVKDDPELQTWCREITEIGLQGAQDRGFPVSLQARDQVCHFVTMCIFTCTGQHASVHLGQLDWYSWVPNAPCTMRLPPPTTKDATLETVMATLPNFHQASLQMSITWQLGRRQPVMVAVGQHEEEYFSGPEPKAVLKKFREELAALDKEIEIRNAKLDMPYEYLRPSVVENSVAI
Experiment: Inhibition of recombinant human 15-LOX-1 expressed in Escherichia coli BL21(DE3) assessed as residual activity at 50 uM using linoleic acid as substrate preincubated for 10 mins followed by substrate addition
Method in brief: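 h-15-LOX-1 (1:100 enzyme stock, 1:400 final) preincubated 10 min at room temperature with inhibitor in 25 mM HEPES pH 7.4, then linoleic acid added to 25 µM final (inhibitor 50 µM final). 13(S)-HpODE formation read as A234 over time, rate taken from linear part within first 16 min; no-inhibitor = 100%, no-enzyme = 0%. Triplicate.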

| Structure (SMILES) | Activity |
| --- | --- |
| Nc1[nH]c(C(=O)c2ccccc2)c(-c2ccc(Cl)cc2)c1C(=O)NCCC1=CCCCC1 | 94.9% |
| Nc1[nH]c(C(=O)c2ccccc2)c(-c2ccccn2)c1C(=O)NCCCCl | 92.1% |
| COc1ccc(C(=O)c2[nH]c(N)c(C(=O)NCCc3c[nH]c4ccccc34)c2-c2ccc(Cl)c(Cl)c2)cc1 | 41.9% |
| Cc1cc(C)cc(-c2c(C(=O)c3ccccc3)[nH]c(N)c2C(=O)NCCc2c[nH]c3ccccc23)c1 | -47.3% |
| Nc1[nH]c(C(=O)c2ccc(Br)cc2)c(-c2ccc(Cl)c(Cl)c2)c1C(=O)NCCc1c[nH]c2ccccc12 | 50% |
| CC(C)(C)C(=O)c1c(N)[nH]c(C(=O)c2ccccc2)c1-c1ccc(C(F)(F)F)cc1 | 86.9% |
| Nc1[nH]c(C(=O)c2ccccc2)c(-c2ccccc2C(F)(F)F)c1C(=O)c1c[nH]c2ccccc12 | 94.1% |
| COc1ccc2cccc(-c3c(C(=O)c4ccc(Br)cc4)[nH]c(N)c3C(=O)NC3CCCCC3)c2c1 | 34% |
| Nc1[nH]c(C(=O)c2ccc(Cl)cc2)c(-c2ccc(Br)cc2)c1C(=O)NCCc1c[nH]c2ccccc12 | 53.3% |
| Nc1[nH]c(C(=O)c2ccc(Br)cc2)c(-c2ccccc2Cl)c1C(=O)NCCc1c[nH]c2ccccc12 | 71% |
| Nc1[nH]c(C(=O)c2ccc(Br)cc2)c(-c2ccncc2)c1C(=O)c1ccccc1 | 109% |
| CCCCCCNC(=O)c1c(N)[nH]c(C(=O)c2ccccc2)c1-c1ccc(O)cc1 | 90.8% |
| Nc1[nH]c(C(=O)c2ccccc2)c(-c2ccc(Cl)cc2)c1C(=O)NCCc1c[nH]c2ccccc12 | 84.7% |
| Nc1[nH]c(C(=O)c2ccccc2)c(-c2cc(F)ccc2Br)c1C(=O)NCCc1c[nH]c2ccccc12 | -29.7% |
| Nc1[nH]c(C(=O)c2ccccc2)c(-c2ccc(Cl)cc2)c1C(=O)c1c[nH]c2ccccc12 | 73.9% |
| Nc1[nH]c(C(=O)c2ccccc2)c(-c2ccccc2[N+](=O)[O-])c1C(=O)NCCc1c[nH]c2ccccc12 | 98.1% |
| COc1ccc(CCNC(=O)c2c(N)[nH]c(C(=O)c3ccccc3)c2-c2ccc(N(C)C)cc2)cc1 | 66.4% |
| Nc1[nH]c(C(=O)c2ccc(Br)cc2)c(-c2ccc(Cl)cc2)c1C(=O)NCCc1c[nH]c2ccccc12 | 19.3% |
| Nc1[nH]c(C(=O)c2ccc(Br)cc2)c(-c2ccc(Br)cc2)c1C(=O)NCc1ccc(F)cc1 | 102% |
| Nc1[nH]c(C(=O)c2ccc(Br)cc2)c(-c2ccc(Br)cc2)c1C(=O)NCc1ccc(-c2ccccc2)cc1 | 91.2% |
| Nc1[nH]c(C(=O)c2ccccc2)c(-c2cccnc2)c1C(=O)c1ccccc1 | 84.9% |
| Nc1[nH]c(C(=O)c2ccccc2)c(-c2ccc(Cl)cc2)c1C(=O)NCc1ccccc1 | 97.3% |
| CCCCNC(=O)c1c(N)[nH]c(C(=O)c2ccccc2)c1-c1ccc(Cl)cc1 | 104% |
| N#Cc1c(N)[nH]c(C(=O)c2ccccc2)c1-c1ccc(Br)cc1 | 63.4% |
| COc1ccc(C(=O)c2[nH]c(N)c(C(=O)c3c[nH]c4ccccc34)c2-c2ccc(OC)cc2)cc1 | 89.4% |
| COc1ccc2cccc(-c3c(C(=O)c4ccc(Br)cc4)[nH]c(N)c3C(=O)NCc3ccc(F)c(F)c3)c2c1 | 86.3% |

| Structure (SMILES) | Activity |
| --- | --- |
| NC(=O)c1c(N)[nH]c(C(=O)c2ccccc2)c1-c1ccccc1Cl | 114% |
| Nc1[nH]c(C(=O)c2ccccc2)c(-c2ccccc2Cl)c1C(=O)NCCc1c[nH]c2ccccc12 | 98.2% |
| Cc1[nH]c2ccccc2c1C(=O)c1c(N)[nH]c(C(=O)c2ccccc2)c1-c1ccc(Cl)cc1 | 79.7% |
| Nc1[nH]c(C(=O)c2ccccc2)c(-c2ccncc2)c1C(=O)NCCc1c[nH]c2ccccc12 | 106% |
| Nc1[nH]c(C(=O)c2ccccc2)c(-c2ccc(Br)cc2)c1C(=O)NC1CCCCC1 | 87.5% |
| Nc1[nH]c(C(=O)c2ccc(Br)cc2)c(-c2ccccn2)c1C(=O)NCCc1c[nH]c2ccccc12 | 42% |
| Nc1[nH]c2cc(C(F)(F)F)ccc2c1C(=O)N1CCN(CCc2ccccc2)CC1 | 109% |
| Nc1[nH]c(C(=O)c2ccccc2)c(-c2ccc(Br)cc2)c1C(=O)NCCCN1CCOCC1 | 104% |
| Nc1[nH]c(C(=O)c2ccccc2)c(-c2ccccc2Br)c1C(=O)NCCc1c[nH]c2ccccc12 | 61.9% |
| COc1ccccc1CCNC(=O)c1c(N)[nH]c(C(=O)c2ccccc2)c1-c1ccc(Br)cc1 | 64.5% |
| COc1ccc(-c2c(C(=O)c3ccccc3)[nH]c(N)c2C(=O)NCCc2c[nH]c3ccccc23)cc1 | 35.3% |
| Nc1[nH]c(C(=O)c2ccccc2)c(-c2ccc(Cl)cc2Cl)c1C(=O)c1ccc(Br)cc1 | 88.3% |
| COc1ccc2cccc(-c3c(C(=O)c4ccc(Br)cc4)[nH]c(N)c3C(=O)NCc3ccc(-c4ccccc4)cc3)c2c1 | 115% |
| COc1ccc(C(=O)c2[nH]c(N)c(C(=O)c3ccccc3)c2-c2ccc(OC)c(OC)c2)cc1 | 95.7% |
| NC(=O)c1c(N)[nH]c(C(=O)c2ccccc2)c1-c1ccc2c(c1)OCO2 | 92.3% |
| Nc1[nH]c(C(=O)c2ccc(Br)cc2)c(-c2ccc3ccccc3c2)c1C(=O)NCCc1c[nH]c2ccccc12 | 36% |
| Nc1[nH]c(C(=O)c2ccccc2)c(-c2ccc3ccccc3c2)c1C(=O)NC1CC1 | 83.5% |
| Nc1[nH]c(C(=O)c2ccccc2)c(-c2ccc(Cl)cc2)c1C(=O)c1c[nH]c2ccc(Br)cc12 | 50.9% |
| NC(=O)c1c(N)[nH]c(C(=O)c2ccccc2)c1-c1cccnc1 | 99.1% |
| Nc1[nH]c(C(=O)c2ccc(Br)cc2)c(-c2c(F)cccc2F)c1C(=O)NCCc1c[nH]c2ccccc12 | 69.3% |
| CC(C)(C)C(=O)c1c(N)[nH]c(C(=O)c2ccccc2)c1-c1c(F)cccc1F | 91.9% |
| Nc1[nH]c(C(=O)c2ccccc2)c(-c2cccnc2)c1C(=O)NC1CCCCC1 | 77.5% |
| CC(C)(C)C(=O)c1c(N)[nH]c(C(=O)c2ccccc2)c1-c1ccc(Br)cc1 | 87.2% |
| Nc1[nH]c(C(=O)c2ccccc2)c(-c2ccc(F)cc2)c1C(=O)NCCc1c[nH]c2ccccc12 | 59.6% |
| NC(=O)c1c(N)[nH]c(C(=O)c2ccccc2)c1-c1ccncc1 | 98.9% |
| Nc1[nH]c2ccccc2c1C(=O)NC1CC1 | 126% |

| Structure (SMILES) | Activity |
| --- | --- |
| CC(NC(=O)c1c(N)[nH]c(C(=O)c2ccc(Cl)cc2)c1-c1ccc(Br)cc1)c1cccc2ccccc12 (configuration not stated) | 122% |
| Nc1[nH]c(C(=O)c2ccccc2)c(-c2ccccn2)c1C(=O)c1c[nH]c2ccc(Br)cc12 | 55.3% |
| NC(=O)c1c(N)[nH]c(C(=O)c2ccccc2)c1-c1cccc2ccccc12 | 69.2% |
| Nc1[nH]c(C(=O)c2ccccc2)c(-c2ccccc2C(F)(F)F)c1C(=O)NCCc1cccs1 | 91.5% |
| Nc1[nH]c2cc(C(F)(F)F)ccc2c1C(=O)NC1CCCCC1 | 125% |
| Cc1ccccc1-c1c(C(=O)c2ccccc2)[nH]c(N)c1C(=O)c1ccc(Cl)cc1 | 94.9% |
| COc1ccc(-c2c(C(=O)c3ccccc3)[nH]c(N)c2C(=O)NCc2ccccc2)cc1OC | 90.7% |
| Nc1[nH]c(C(=O)c2ccccc2)c(-c2ccc(Br)cc2)c1C(=O)NCCc1c[nH]c2ccccc12 | 73.5% |
| Cc1ccc(-c2c(C(=O)c3ccccc3)[nH]c(N)c2C(=O)NCCc2c[nH]c3ccccc23)cc1 | 33.3% |
| Nc1[nH]c(C(=O)c2ccccc2)c(-c2ccc(Br)cc2)c1C(=O)c1ccc(Br)cc1 | 62.2% |
| CC(C)(C)C(=O)c1c(N)[nH]c(C(=O)c2ccccc2)c1-c1ccc(Cl)cc1Cl | 79.9% |
| Nc1[nH]c(C(=O)c2ccccc2)c(-c2ccc3ccccc3c2)c1C(=O)NCCc1ccc(Cl)cc1 | 80.6% |
| COCCNC(=O)c1c(N)[nH]c(C(=O)c2ccc(Br)cc2)c1-c1ccc(Br)cc1 | 103% |
| COc1ccc(C(=O)c2[nH]c(N)c(C(N)=O)c2-c2ccc(O)c(OC)c2)cc1 | 67.1% |
| Nc1[nH]c(C(=O)c2ccccc2)c(-c2c(F)cccc2Cl)c1C(=O)NCCc1c[nH]c2ccccc12 | 92.7% |
| Nc1[nH]c(C(=O)c2ccc(Cl)cc2)c(-c2ccc(Br)cc2)c1C(=O)c1c[nH]c2ccc(F)cc12 | 96.2% |
| Cc1ccc(S(=O)(=O)n2c(-c3ccccc3)cc(C(=O)NC3CC3)c2N)cc1 | 92.2% |
| Nc1[nH]c2cc(Cl)ccc2c1C(=O)NCCc1ccc(Cl)cc1 | 80.2% |
| COc1ccc(C(=O)c2[nH]c(N)c(C(N)=O)c2-c2ccc(OC)c(OC)c2)cc1 | 58% |
| Nc1[nH]c(C(=O)c2ccccc2)c(-c2ccc(F)cc2)c1C(=O)Cc1ccccc1 | 75.1% |
| COc1ccc(C(=O)c2[nH]c(N)c(C(=O)NCCc3c[nH]c4ccccc34)c2-c2ccc(Br)cc2)cc1 | 40.1% |
| Nc1[nH]c(C(=O)c2ccccc2)c(-c2ccccn2)c1C(=O)c1c[nH]c2ccccc12 | 104% |
| NC(=O)c1c(N)[nH]c(C(=O)c2ccccc2)c1-c1ccc2ccccc2c1 | 79.1% |
| Nc1[nH]c(C(=O)c2ccccc2)c(-c2ccc(Cl)c(Cl)c2)c1C(=O)NCCc1c[nH]c2ccccc12 | 36.8% |
| Nc1[nH]c(C(=O)c2ccccc2)c(-c2ccc(Cl)cc2Cl)c1C(=O)NCCC1=CCCCC1 | 76.5% |
